According to ChEMBL document CHEMBL3804828, “2,4,6-Triaminopyrimidine as a Novel Hinge Binder in a Series of PI3Kδ Selective Inhibitors” (J Med Chem, 2016):

Key:
Rattus norvegicus [1] = assay: Antiarthritis activity in collagen-induced Lewis rat arthritis model assessed as reduction in pannus formation at 1.07 mg/kg administered bid through oral gavage for 7 days measured every day started on day 9 and continuing through day 16 of compound dosing relative to vehicle-treated control; type: functional; parameters: scale not given: the % may be the effect or the level left
Outline: (§1)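 Female Lewis rats with established collagen-induced arthritis dosed orally by gavage twice daily for 7 days (study days 10–16) with vehicle, 0.34, 1.07, 4.6 or 10 mg/kg, or dexamethasone 0.03 mg/kg; right and left ankle diameters by caliper daily, days 9–16; ankle and knee sections graded 0–5 per histopathology parameter; p < 0.05 versus arthritis + vehicle.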

[2] = Tmax in Lewis rat at 1 mg/kg, iv administered via infusion over 30 mins or at 5 mg/kg, po administered via gavage by LC/MS/MS analysis; type: ADME, organism-based; conditions: in vivo
Outline: (§2)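 Female Lewis rats, n=3 per route; 30-min iv infusion at 1 mg/kg and oral dose at 5 mg/kg, both in 30% PEG 400/70% water; plasma concentration-time profiles sampled to 24 h; values as mean ± SD.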

[3] = Plasma clearance in beagle dog at 1 mg/kg, iv administered via infusion over 30 mins measured after 24 hrs by LC/MS/MS analysis; type: ADME, organism-based, Canis lupus familiaris
Outline: (§3)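 Dogs, n=3 per route; iv dose 1 mg/kg in 5% ethanol/55% PEG 400/40% citrate buffer pH 2; oral dose 5 mg/kg in 15% Captisol (w/v) in water; plasma pharmacokinetics.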

Rattus norvegicus [4] = assay: In vivo inhibition of PI3Kdelta in rat B-cells assessed as reduction in […] cell activation; type: functional, organism-based
Outline: (§4)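 Rat whole blood, ex vivo; B-cell activation stimulated by anti-IgD (BCR); EC50 and EC90 derived from inhibition of activation.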

Rattus norvegicus [5] = assay: Antiarthritis activity in collagen-induced Lewis rat arthritis model assessed as reduction in ankle swelling administered bid through oral gavage for 7 days measured every day started on day 9 and continuing through day 16 of compound dosing; type: functional, organism-based; outline: as §1
[6] = Clearance in dog hepatocytes at 1 uM by LC/MS/MS analysis; type: ADME, cell-based, Canis lupus familiaris, Hepatocyte
Rattus norvegicus [7] = assay: Antiarthritis activity in collagen-induced Lewis rat arthritis model assessed as reduction of periosteal bone width administered bid through oral gavage for 7 days measured every day started on day 9 and continuing through day 16 of compound dosing; type: functional; outline: as §1
Rattus norvegicus [8] = assay: Antiarthritis activity in collagen-induced Lewis rat arthritis model assessed as reduction of bone resorption administered bid through oral gavage for 7 days measured every day started on day 9 and continuing through day 16 of compound dosing; type: functional; outline: as §1
Homo sapiens = organism: Homo sapiens; assay: Selectivity ratio of IC50 for human full length PI3Kalpha catalytic subunit/p85alpha to IC50 for human full length PI3Kdelta catalytic subunit/p85alpha
Outline: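 Ratio calculated from the isoform-specific PI3K IC50 values, with enzyme assays run in quadruplicate.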

[9] = AUCinfinity in Lewis rat at 1 mg/kg, iv administered via infusion over 30 mins or at 5 mg/kg, po administered via gavage by LC/MS/MS analysis; type: ADME, organism-based; conditions: in vivo; outline: as §2
Rattus norvegicus [10] = assay: Antiarthritis activity in collagen-induced Lewis rat arthritis model assessed as reduction in pannus formation administered bid through oral gavage for 7 days measured every day started on day 9 and continuing through day 16 of compound dosing; type: functional; outline: as §1
[11] = target: PI3-kinase p110-delta/p85-alpha (Homo sapiens, UniProt O00329); assay: Inhibition human full length PI3Kdelta catalytic subunit/p85alpha assessed as formation of PIP3 after 30 mins by europium labeled GRP-based TR-FRET assay; type: protein-complex assay
PI3-kinase p110-delta/p85-alpha, sequence (P27986 whole entry): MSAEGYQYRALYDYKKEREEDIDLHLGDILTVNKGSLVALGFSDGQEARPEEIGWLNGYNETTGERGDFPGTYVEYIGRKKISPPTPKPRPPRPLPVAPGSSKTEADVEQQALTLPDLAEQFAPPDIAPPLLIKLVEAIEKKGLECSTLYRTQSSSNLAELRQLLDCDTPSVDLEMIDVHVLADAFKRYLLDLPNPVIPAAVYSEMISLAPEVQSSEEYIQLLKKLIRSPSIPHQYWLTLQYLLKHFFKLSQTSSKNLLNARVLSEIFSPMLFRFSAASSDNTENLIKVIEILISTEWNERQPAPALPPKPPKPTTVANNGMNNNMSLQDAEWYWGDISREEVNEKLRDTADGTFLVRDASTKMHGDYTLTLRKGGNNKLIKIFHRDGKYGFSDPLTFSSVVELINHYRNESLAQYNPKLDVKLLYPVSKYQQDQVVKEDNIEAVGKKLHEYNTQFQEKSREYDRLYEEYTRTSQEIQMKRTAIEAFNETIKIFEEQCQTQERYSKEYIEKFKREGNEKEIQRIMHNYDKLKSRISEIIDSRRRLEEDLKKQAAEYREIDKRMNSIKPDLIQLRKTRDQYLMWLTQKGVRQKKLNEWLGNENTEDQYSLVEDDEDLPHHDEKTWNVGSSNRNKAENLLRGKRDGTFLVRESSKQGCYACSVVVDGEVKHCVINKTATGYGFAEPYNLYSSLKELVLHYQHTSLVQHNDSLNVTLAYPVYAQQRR
PI3-kinase p110-delta/p85-alpha, sequence (O00329 whole entry): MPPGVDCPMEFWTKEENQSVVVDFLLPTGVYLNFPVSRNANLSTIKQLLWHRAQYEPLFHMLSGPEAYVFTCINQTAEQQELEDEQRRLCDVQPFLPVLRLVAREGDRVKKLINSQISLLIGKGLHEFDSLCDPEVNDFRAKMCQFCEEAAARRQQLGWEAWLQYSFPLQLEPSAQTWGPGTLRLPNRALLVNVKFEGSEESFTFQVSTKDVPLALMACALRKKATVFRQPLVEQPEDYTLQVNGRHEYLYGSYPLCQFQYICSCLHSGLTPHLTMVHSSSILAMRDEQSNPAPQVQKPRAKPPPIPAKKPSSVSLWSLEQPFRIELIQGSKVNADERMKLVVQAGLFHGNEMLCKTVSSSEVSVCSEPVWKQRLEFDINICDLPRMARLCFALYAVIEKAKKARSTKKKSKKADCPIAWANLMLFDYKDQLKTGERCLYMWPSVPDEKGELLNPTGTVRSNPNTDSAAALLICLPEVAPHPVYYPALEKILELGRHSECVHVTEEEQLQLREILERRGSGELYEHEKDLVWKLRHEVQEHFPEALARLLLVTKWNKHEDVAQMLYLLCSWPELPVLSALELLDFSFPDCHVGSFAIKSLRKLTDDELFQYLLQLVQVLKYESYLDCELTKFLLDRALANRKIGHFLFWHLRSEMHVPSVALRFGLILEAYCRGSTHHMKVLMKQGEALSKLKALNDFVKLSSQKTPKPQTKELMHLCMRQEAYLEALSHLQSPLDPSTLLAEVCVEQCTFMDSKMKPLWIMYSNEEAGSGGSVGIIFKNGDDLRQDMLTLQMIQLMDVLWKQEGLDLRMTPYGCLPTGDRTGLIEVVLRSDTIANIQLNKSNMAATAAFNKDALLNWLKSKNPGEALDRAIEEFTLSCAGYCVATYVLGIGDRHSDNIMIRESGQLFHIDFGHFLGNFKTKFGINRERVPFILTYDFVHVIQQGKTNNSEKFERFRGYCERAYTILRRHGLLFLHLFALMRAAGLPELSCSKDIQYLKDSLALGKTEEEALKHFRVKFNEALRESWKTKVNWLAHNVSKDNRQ

Rattus norvegicus [12] = assay: Antiarthritis activity in collagen-induced Lewis rat arthritis model assessed as reduction of bone resorption at 1.07 mg/kg administered bid through oral gavage for 7 days measured every day started on day 9 and continuing through day 16 of compound dosing relative to vehicle-treated control; type: functional; parameters: scale not given: the % may be the effect or the level left; outline: as §1
[13] = Volume of distribution at steady state in Lewis rat at 1 mg/kg, iv administered via infusion over 30 mins measured after 24 hrs by LC/MS/MS analysis; type: ADME, organism-based; conditions: in vivo, read-out: Vdss; outline: as §2
[14] = Oral bioavailability in beagle dog at 5 mg/kg administered through gavage measured after 24 hrs by LC/MS/MS analysis; type: ADME, organism-based, Canis lupus familiaris; conditions: in vivo; outline: as §3
Rattus norvegicus [15] = assay: Antiarthritis activity in collagen-induced Lewis rat arthritis model assessed as reduction in ankle inflammation administered bid through oral gavage for 7 days measured every day started on day 9 and continuing through day 16 of compound dosing; type: functional; outline: as §1
Rattus norvegicus [16] = assay: Antiarthritis activity in collagen-induced Lewis rat arthritis model assessed as reduction in cartilage damage at 1.07 mg/kg administered bid through oral gavage for 7 days measured every day started on day 9 and continuing through day 16 of compound dosing relative to vehicle-treated control; type: functional; parameters: scale not given: the % may be the effect or the level left; outline: as §1
[17] = Oral bioavailability in Lewis rat at 5 mg/kg administered through gavage measured after 24 hrs by LC/MS/MS analysis; type: ADME, organism-based; conditions: in vivo; outline: as §2
Rattus norvegicus [18] = assay: In vivo inhibition of PI3Kdelta in collagen-induced Lewis rat arthritis model at 0.34 mg/kg administered bid through oral gavage at 2 to 12 hrs on 3rd and 7th day of compound dosing; type: functional
Outline: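 Female Lewis rats with established collagen-induced arthritis got vehicle or drug by oral gavage twice daily for 7 days (study days 10–16). Blood was sampled at set times after dosing on days 3 and 7 for plasma drug levels. PI3Kδ inhibition was inferred from those levels against EC50/EC90 values from a rat whole-blood ex vivo anti-IgD (BCR)-stimulated B-cell activation assay.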

[19] = Volume of distribution at steady state in beagle dog at 1 mg/kg, iv administered via infusion over 30 mins measured after 24 hrs by LC/MS/MS analysis; type: ADME, organism-based, Canis lupus familiaris; conditions: in vivo, read-out: Vdss; outline: as §3
Rattus norvegicus [20] = organism: Rattus norvegicus; assay: (§5) Inhibition of PI3Kdelta in rat B-cells assessed as reduction in anti IgD-mediated cell activation after 18 to 24 hrs by flow cytometric analysis; outline: as §4
[21] = as §5; outline: as §4
Hepatocyte = assay: Clearance in rat hepatocytes at 1 uM by LC/MS/MS analysis; type: ADME, cell-based
Rattus norvegicus [22] = assay: Antiarthritis activity in collagen-induced Lewis rat arthritis model assessed as reduction of periosteal bone width at 1.07 mg/kg administered bid through oral gavage for 7 days measured every day started on day 9 and continuing through day 16 of compound dosing relative to vehicle-treated control; type: functional; parameters: scale not given: the % may be the effect or the level left; outline: as §1
[23] = Cmax in Lewis rat at 1 mg/kg, iv administered via infusion over 30 mins or at 5 mg/kg, po administered via gavage by LC/MS/MS analysis; type: ADME, organism-based; conditions: in vivo; outline: as §2
[24] = Clearance in human hepatocytes at 1 uM by LC/MS/MS analysis; type: ADME, cell-based, Hepatocyte
Outline: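 Human hepatocytes, incubated with and without the aldehyde oxidase inhibitor raloxifene; predicted clearance calculated from turnover.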

C[C@H](Nc1nc(N)nc(N)c1C#N)c1nc2cccc(F)c2c(=O)n1-c1cc(F)cc(F)c1
Activity (Rattus norvegicus [1]): 60%
Tmax [2]: 1 h
clearance [3]: 9.67 mL/min/kg
EC90 (Rattus norvegicus [4]): 100 nM
EC50 (Rattus norvegicus [4]; Rattus norvegicus): 20.5 nM
Activity (Rattus norvegicus [5]): Dose-dependent effect
CLH [6]: 4.17 mL/min/kg
ED50 (Rattus norvegicus [7]): 1.5 mg/kg
ED50 (Rattus norvegicus [8]): 1.5 mg/kg
Ratio IC50 (Homo sapiens): 1900
AUC(0-inf) [9]: 17 µM·h
ED50 (Rattus norvegicus [10]): 1.5 mg/kg
IC50 [11]: 2.2 nM
Activity (Rattus norvegicus [12]): 63%
Vd [13]: 2.6 L/kg
bioavailability [14]: 100%
ED50 (Rattus norvegicus [15]): 1.5 mg/kg
Activity (Rattus norvegicus [16]): 50%
bioavailability [17]: 106%
inhibition in vivo at 0.34 mg/kg (Rattus norvegicus [18]): 25%
Vd [19]: 1.3 L/kg
EC90 (Rattus norvegicus [20]): 100 nM
EC50 [21]: 11 nM
CLH (Hepatocyte): 23.3 mL/min/kg
Activity (Rattus norvegicus [22]): 52%
Cmax [23]: 2830 nM
CLhep predicted at 1 µM [24]: 5.67 mL/min/kg
